≈ marks a conversion by molar mass, not a printed value.
Assays:
Assay type in all cases: functional, Salmonella enterica subsp. enterica serovar Typhimurium
Salmonella typhimurium [1] = assay: Antimicrobial activity against Salmonella enterica serovar Typhimurium S21
In short: (§1)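 MICs measured by broth microdilution on the Sensititre automated system and interpreted by CLSI broth microdilution standards. Ciprofloxacin was also tested by agar dilution, widening the range to 0.0075–128 μg/ml. Quality control strains were E. coli ATCC 25922 and 35218, E. faecalis ATCC 29212, S. aureus ATCC 29213 and P. aeruginosa ATCC 27853.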

Salmonella typhimurium [2] = assay: Antimicrobial activity against Salmonella enterica serovar Typhimurium S21 gyrA+; in short: as §1
Salmonella typhimurium [3] = assay: Antimicrobial activity against Salmonella enterica serovar Typhimurium S21 acrAB::Kan
In short: (§2)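 MICs by automated broth microdilution panels, interpreted to CLSI broth microdilution standards. Ciprofloxacin additionally tested by agar dilution across 0.0075 to 128 μg/ml. Quality control strains: E. coli ATCC 25922 and 35218, Enterococcus faecalis ATCC 29212, S. aureus ATCC 29213, P. aeruginosa ATCC 27853. Test strains are kanamycin-marked deletion mutants of ground-beef isolate S21.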

Salmonella typhimurium [4] = assay: Antimicrobial activity against Salmonella enterica serovar Typhimurium S21 tolC::Kan; in short: as §2
Salmonella typhimurium [5] = assay: Antimicrobial activity against Salmonella enterica serovar Typhimurium S21-1 GyrA S83F mutant; in short: as §1
Salmonella typhimurium [6] = assay: Antimicrobial activity against Salmonella enterica serovar Typhimurium S21-1 gyrA+; in short: as §1
Salmonella typhimurium [7] = assay: Antimicrobial activity against Salmonella enterica serovar Typhimurium S21-2 with GyrA S83F, ParC S80I mutation; in short: as §1
Salmonella typhimurium [8] = assay: Antimicrobial activity against Salmonella enterica serovar Typhimurium S21-2 gyrA+ with ParC S80I mutation; in short: as §1
Salmonella typhimurium [9] = assay: Antimicrobial activity against Salmonella enterica serovar Typhimurium S21-3 with GyrA S83F, ParC S80I mutation; in short: as §1
Salmonella typhimurium [10] = assay: Antimicrobial activity against Salmonella enterica serovar Typhimurium S21-3 gyrA+ with ParC S80I mutation; in short: as §1
Salmonella typhimurium [11] = assay: Antimicrobial activity against Salmonella enterica serovar Typhimurium CHS14 gyrA+ with GyrA D87G mutation; in short: as §1
Salmonella typhimurium [12] = assay: Antimicrobial activity against Salmonella enterica serovar Typhimurium CHS14 acrAB::Kan with GyrA D87G mutation; in short: as §1
Salmonella typhimurium [13] = assay: Antimicrobial activity against Salmonella enterica serovar Typhimurium CHS14 tolC::Kan with GyrA D87G mutant; in short: as §1
Salmonella typhimurium [14] = assay: Antimicrobial activity against Salmonella enterica serovar Typhimurium CHS18 with GyrA S38F mutation; in short: as §1
Salmonella typhimurium [15] = assay: Antimicrobial activity against Salmonella enterica serovar Typhimurium CHS18 gyrA+ with GyrA S38F mutation; in short: as §1
Salmonella typhimurium [16] = assay: Antimicrobial activity against Salmonella enterica serovar Typhimurium CHS18 acrAB::Kan with GyrA S38F mutation; in short: as §1
Salmonella typhimurium [17] = assay: Antimicrobial activity against Salmonella enterica serovar Typhimurium CHS18 tolC::Kan with GyrA S38F mutation; in short: as §1
Salmonella typhimurium [18] = assay: Antimicrobial activity against Salmonella enterica serovar Typhimurium S21-4 with GyrA S83F, ParC S80I mutation; in short: as §1
Salmonella typhimurium [19] = assay: Antimicrobial activity against Salmonella enterica serovar Typhimurium S21-4 gyrA+ with ParC S80I mutation; in short: as §1
Salmonella typhimurium [20] = assay: Antimicrobial activity against Salmonella enterica serovar Typhimurium S21-4 tolC::Kan with GyrA S83F, ParC S80I mutation; in short: as §1
Salmonella typhimurium [21] = assay: Antimicrobial activity against Salmonella enterica serovar Typhimurium CS1 with GyrA S83F, D87N, ParC S80I mutation; in short: as §1
Salmonella typhimurium [22] = assay: Antimicrobial activity against Salmonella enterica serovar Typhimurium CS1 gyrA+ with GyrA S83F, D87N, ParC S80I mutation; in short: as §1
Salmonella typhimurium [23] = assay: Antimicrobial activity against Salmonella enterica serovar Typhimurium CS1 acrAB::Kan with GyrA S83F, D87N, ParC S80I mutation; in short: as §1
Salmonella typhimurium [24] = assay: Antimicrobial activity against Salmonella enterica serovar Typhimurium CS1 tolC::Kan with GyrA S83F, D87N, ParC S80I mutation; in short: as §1
Salmonella typhimurium [25] = assay: Antimicrobial activity against Salmonella enterica serovar Typhimurium CS3 with GyrA S83F, D87N, ParC S80I mutation; in short: as §1
Salmonella typhimurium [26] = assay: Antimicrobial activity against Salmonella enterica serovar Typhimurium CS3 gyrA+ with GyrA S83F, D87N, ParC S80I mutation; in short: as §1
Salmonella typhimurium [27] = assay: Antimicrobial activity against Salmonella enterica serovar Typhimurium CS3 acrAB::Kan with GyrA S83F, D87N, ParC S80I mutation; in short: as §1
Salmonella typhimurium [28] = assay: Antimicrobial activity against Salmonella enterica serovar Typhimurium CS3 tolC::Kan with GyrA S83F, D87N, parC S80I mutation; in short: as §1
Salmonella typhimurium [29] = assay: Antimicrobial activity against Salmonella enterica serovar Typhimurium CS9 with GyrA S83F, D87N, ParC S80I mutation; in short: as §1
Salmonella typhimurium [30] = assay: Antimicrobial activity against Salmonella enterica serovar Typhimurium CS9 gyrA+ with GyrA S83F, D87N, ParC S80I mutation; in short: as §1
Salmonella typhimurium [31] = assay: Antimicrobial activity against Salmonella enterica serovar Typhimurium CS9 acrAB::Kan with GyrA S83F, D87N, ParC S80I mutation; in short: as §1
Salmonella typhimurium [32] = assay: Antimicrobial activity against Salmonella enterica serovar Typhimurium CS9 tolC::Kan with GyrA S83F, D87N, ParC S80I mutation; in short: as §1
Salmonella typhimurium [33] = assay: Antimicrobial activity against Salmonella enterica serovar Typhimurium CHS14 with GyrA D87G mutation; in short: as §1
Salmonella typhimurium [34] = assay: Antimicrobial activity against Salmonella enterica serovar Typhimurium CHS38 with GyrA D87G mutation; in short: as §1
Salmonella typhimurium [35] = assay: Antimicrobial activity against Salmonella enterica serovar Typhimurium CHS38 gyrA+ with GyrA D87G mutation; in short: as §1
Salmonella typhimurium [36] = assay: Antimicrobial activity against Salmonella enterica serovar Typhimurium CHS38 acrAB::Kan with GyrA D87G mutation; in short: as §1
Salmonella typhimurium [37] = assay: Antimicrobial activity against Salmonella enterica serovar Typhimurium CHS38 tolC::Kan with GyrA D87G mutation; in short: as §1

Structure (SMILES): CN(C)[C@@H]1C(O)=C(C(N)=O)C(=O)[C@@]2(O)C(O)=C3C(=O)c4c(O)cccc4[C@@](C)(O)[C@H]3C[C@@H]12 [TETRACYCLINE]
- MIC (Salmonella typhimurium [1]): < 4 mg/L
- MIC (Salmonella typhimurium [2]): < 4 mg/L
- MIC (Salmonella typhimurium [3]): < 4 mg/L
- MIC (Salmonella typhimurium [4]): < 4 mg/L
- MIC (Salmonella typhimurium [5]): 32 mg/L (≈ 72 µM)
- MIC (Salmonella typhimurium [6]): 32 mg/L (≈ 72 µM)
- MIC (Salmonella typhimurium [7]): > 32 mg/L
- MIC (Salmonella typhimurium [8]): > 32 mg/L
- MIC (Salmonella typhimurium [9]): > 32 mg/L
- MIC (Salmonella typhimurium [10]): > 32 mg/L
- MIC (Salmonella typhimurium [11]): > 32 mg/L
- MIC (Salmonella typhimurium [12]): > 32 mg/L
- MIC (Salmonella typhimurium [13]): > 32 mg/L
- MIC (Salmonella typhimurium [14]): 4 mg/L (≈ 9 µM)
- MIC (Salmonella typhimurium [15]): 4 mg/L (≈ 9 µM)
- MIC (Salmonella typhimurium [16]): 4 mg/L (≈ 9 µM)
- MIC (Salmonella typhimurium [17]): 4 mg/L (≈ 9 µM)
- MIC (Salmonella typhimurium [18]): > 32 mg/L
- MIC (Salmonella typhimurium [19]): > 32 mg/L
- MIC (Salmonella typhimurium [20]): 8 mg/L (≈ 18 µM)
- MIC (Salmonella typhimurium [21]): > 32 mg/L
- MIC (Salmonella typhimurium [22]): > 32 mg/L
- MIC (Salmonella typhimurium [23]): > 32 mg/L
- MIC (Salmonella typhimurium [24]): 32 mg/L (≈ 72 µM)
- MIC (Salmonella typhimurium [25]): > 32 mg/L
- MIC (Salmonella typhimurium [26]): > 32 mg/L
- MIC (Salmonella typhimurium [27]): > 32 mg/L
- MIC (Salmonella typhimurium [28]): 32 mg/L (≈ 72 µM)
- MIC (Salmonella typhimurium [29]): > 32 mg/L
- MIC (Salmonella typhimurium [30]): > 32 mg/L
- MIC (Salmonella typhimurium [31]): > 32 mg/L
- MIC (Salmonella typhimurium [32]): 32 mg/L (≈ 72 µM)
- MIC (Salmonella typhimurium [33]): > 32 mg/L
- MIC (Salmonella typhimurium [34]): 32 mg/L (≈ 72 µM)
- MIC (Salmonella typhimurium [35]): 32 mg/L (≈ 72 µM)
- MIC (Salmonella typhimurium [36]): 16 mg/L (≈ 36 µM)
- MIC (Salmonella typhimurium [37]): 16 mg/L (≈ 36 µM)
